Measurements from different studies.
Each line is one published result; the experiments were not run side by side.
Organism: Candida albicans
Observed: microbial growth
Technique: broth dilution

| Structure (SMILES) | strain | time | MIC |
| --- | --- | --- | --- |
| O=C1/C(=C/c2ccc3ccccc3c2O)NC(=S)N1c1ccccc1 | ATCC10 ATCC10231 |  | 20 µg/mL |
| Cc1ccc(N=Nc2c(N)nn3c(-c4ccc(Cl)cc4Cl)cc(-c4ccc(OCc5ccccc5)cc4)nc23)cc1 | ATCC10231 |  | 31.3 µg/mL |
| OC(Cn1cncn1)(Cn1cncn1)c1ccc(F)cc1F | 8 | 24 h | 1 µg/mL |
| N#CC(C#N)=C1SC(C(=O)c2ccc(Nc3cnccn3)cc2)=NN1c1ccc([N+](=O)[O-])cc1 | ATCC10231 |  | 12.5 µg/mL |
| C=CC(=O)ON=C1C=CC(=C(C#N)c2ccccc2)C=C1 | ATCC10231 | 48 h | 2 µg/mL |
| Cc1ccc(-c2cc(-c3ccc(OCc4ccccc4)cc3)nc3c(N=Nc4ccc(F)cc4)c(N)nn23)cc1 | ATCC10231 |  | 62.5 µg/mL |
| N#CC(=C1C=CC(=NOC(=O)OCc2ccccc2)C=C1)c1ccccc1 | ATCC10231 | 48 h | 256 µg/mL |
| COc1ccc(-n2nc(C(=O)c3ccc(Nc4cnccn4)cc3)sc2=N)cc1 | ATCC10231 |  | 50 µg/mL |
| C/C(=N\NC(=O)/N=C(\C)c1c(O)c2ccccc2oc1=O)c1c(O)c2ccccc2oc1=O |  | 48 h | 31.2 µg/mL |
| OC(Cn1cncn1)(Cn1cncn1)c1ccc(F)cc1F | SP3902 | 48 h | 8 µM |
| C/C(=N\c1nc(N)nc(/N=C(\C)c2c(O)c3ccccc3oc2=O)n1)c1c(O)c2ccccc2oc1=O |  | 48 h | 62.5 µg/mL |
| N#CC(C#N)=C1SC(C(=O)c2ccc(Nc3cnccn3)cc2)=NN1c1ccccc1 | ATCC10231 |  | 100 µg/mL |
| CCON=C1C=CC(=C(C#N)c2ccccc2)C=C1 | ATCC10231 | 48 h | 256 µg/mL |
| Cc1ccc(N=Nc2c(N)nn3c(-c4ccco4)cc(-c4ccc(OCc5ccccc5)cc4)nc23)cc1 | ATCC10231 |  | 31.3 µg/mL |
| C/C(=N\C(=N)/N=C(\C)c1c(O)c2ccccc2oc1=O)c1c(O)c2ccccc2oc1=O |  | 48 h | 31.2 µg/mL |
| OC(Cn1cncn1)(Cn1cncn1)c1ccc(F)cc1F | ATCC90028 | 48 h | 8 µg/mL |
| CC(=O)N1CCN(c2ccc(OCC3COC(Cn4ccnc4)(c4ccc(Cl)cc4Cl)O3)cc2)CC1 (centres unmarked) | 14936 | 48 h | 2 µM |
| CC(=O)N1CCN(c2ccc(OCC3COC(Cn4ccnc4)(c4ccc(Cl)cc4Cl)O3)cc2)CC1 (centres unmarked) | ATCC10231 | 48 h | 8 µg/mL |
| CCn1c2ccccc2c2cc(CNC)ccc21 | SN152 | 24 h | 64 µg/mL |
| C[C@@H]1[C@H](O)[C@@H](C)/C=C/C=C/C=C/C=C/C=C/C=C/C=C/[C@H](O[C@@H]2O[C@H](C)[C@@H](O)[C@H](N)[C@@H]2O)C[C@@H]2O[C@](O)(C[C@@H](O)C[C@@H](O)[C@H](O)CC[C@@H](O)C[C@@H](O)CC(=O)O[C@H]1C)C[C@H](O)[C@H]2C(=O)O | SP3903 | 48 h | < 0.25 µM |
| C/C(=N\C1CCCCC1/N=C(\C)c1c(O)c2ccccc2oc1=O)c1c(O)c2ccccc2oc1=O (centres unmarked) |  | 48 h | 31.2 µg/mL |
| Nc1nn2c(-c3ccc(Cl)cc3Cl)cc(-c3ccc(OCc4ccccc4)cc3)nc2c1N=Nc1ccc(F)cc1 | ATCC10231 |  | 62.5 µg/mL |
| C#CCOC(=O)ON=C1C=CC(=C(C#N)c2ccccc2)C=C1 | ATCC10231 | 48 h | 4 µg/mL |
| COc1ccc(N=Nc2c(N)nn3c(-c4ccc(C)cc4)cc(-c4ccc(OCc5ccccc5)cc4)nc23)cc1 | ATCC10231 |  | 62.5 µg/mL |
| C/C(=N\CCNCCNCC/N=C(\C)c1c(O)c2ccccc2oc1=O)c1c(O)c2ccccc2oc1=O |  | 48 h | 15.6 µg/mL |
| CC(=O)C1=NN(c2ccc([N+](=O)[O-])cc2)C(=C(C#N)C(=O)c2ccc(Nc3cnccn3)cc2)S1 | ATCC10231 |  | 6.25 µg/mL |
